Bioassay records: PubChem, several laboratories
VIM-2 inh = VIM-2 metallo-beta-lactamase inhibitors, primary screen, biochemical, epi-absorbance readout, Pseudomonas aeruginosa enzyme | AID 1527, 2009 | purified VIM-2, nitrocefin hydrolysis, epi-absorbance fluorescence | 290,000 tested, 0.89% active | inhibition, % at 5.6 µM;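 active means inhibition above the mean of all tested compounds plus 3 SD, cutoff set per screening run, cut at about 7.5% in these data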;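 further: red hydrolysis product quenches plate fluorescence so inhibitors raise well fluorescence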
PvdQ inh = P. aeruginosa PvdQ acylase inhibitors, primary screen, biochemical, fluorescence, plate reader and imaging, single point | inhibition, % at 10 µM | 340,000 tested, 0.063% active | purified PvdQ acylase | AID 488965, 2010; in the data active means inhibition above about 30%, passing the limit was not always enough
IMP-1 inhibitor = IMP-1 metallo-beta-lactamase inhibitors, primary screen, biochemical, epi-absorbance readout, Pseudomonas aeruginosa enzyme; metallo-beta-lactamase IMP-1 (Pseudomonas aeruginosa); purified IMP-1, nitrocefin hydrolysis, epi-absorbance fluorescence; inhibition, % at 5.6 µM; 290,000 tested, 0.45% active;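 active means inhibition above the mean plus 3 SD of all compounds in the same screening run, cut at about 4.5% in these data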
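System: purified IMP-1; amount: IMP-1 0.2 nM before substrate addition; compound: single dose, 5.6 µM; times: 25 °C, 15 min preincubation, 25 min reaction; signal: Epi-absorbance via hydrolysed-nitrocefin quenching of white-plate fluorescence, 480/530 nm, EDTA stop; benchmarks: DMSO with and without IMP-1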
PLC-gamma1 inh = PLC-gamma1 enzyme inhibitors, primary screen, biochemical, fluorescence, purified enzyme. 1-phosphatidylinositol 4,5-bisphosphate phosphodiesterase gamma-1 (Homo sapiens), P19174. fluorogenic substrate. inhibition, % at 12.2 µM. 370,000 tested, 0.84% active. AID 720700, 2013
PLC-beta3 inh = human PLC-beta3 inhibitors, primary screen, biochemical, fluorescence; Purified PLC-beta3, fluorogenic substrate; 1-phosphatidylinositol 4,5-bisphosphate phosphodiesterase beta-3 (Homo sapiens), Q01970; 370,000 tested, 0.18% active; inhibition, % at 12.2 µM; AID 720704, 2013; in the data active means inhibition above about 11%
Target sequence (Q01970 whole entry, looked up): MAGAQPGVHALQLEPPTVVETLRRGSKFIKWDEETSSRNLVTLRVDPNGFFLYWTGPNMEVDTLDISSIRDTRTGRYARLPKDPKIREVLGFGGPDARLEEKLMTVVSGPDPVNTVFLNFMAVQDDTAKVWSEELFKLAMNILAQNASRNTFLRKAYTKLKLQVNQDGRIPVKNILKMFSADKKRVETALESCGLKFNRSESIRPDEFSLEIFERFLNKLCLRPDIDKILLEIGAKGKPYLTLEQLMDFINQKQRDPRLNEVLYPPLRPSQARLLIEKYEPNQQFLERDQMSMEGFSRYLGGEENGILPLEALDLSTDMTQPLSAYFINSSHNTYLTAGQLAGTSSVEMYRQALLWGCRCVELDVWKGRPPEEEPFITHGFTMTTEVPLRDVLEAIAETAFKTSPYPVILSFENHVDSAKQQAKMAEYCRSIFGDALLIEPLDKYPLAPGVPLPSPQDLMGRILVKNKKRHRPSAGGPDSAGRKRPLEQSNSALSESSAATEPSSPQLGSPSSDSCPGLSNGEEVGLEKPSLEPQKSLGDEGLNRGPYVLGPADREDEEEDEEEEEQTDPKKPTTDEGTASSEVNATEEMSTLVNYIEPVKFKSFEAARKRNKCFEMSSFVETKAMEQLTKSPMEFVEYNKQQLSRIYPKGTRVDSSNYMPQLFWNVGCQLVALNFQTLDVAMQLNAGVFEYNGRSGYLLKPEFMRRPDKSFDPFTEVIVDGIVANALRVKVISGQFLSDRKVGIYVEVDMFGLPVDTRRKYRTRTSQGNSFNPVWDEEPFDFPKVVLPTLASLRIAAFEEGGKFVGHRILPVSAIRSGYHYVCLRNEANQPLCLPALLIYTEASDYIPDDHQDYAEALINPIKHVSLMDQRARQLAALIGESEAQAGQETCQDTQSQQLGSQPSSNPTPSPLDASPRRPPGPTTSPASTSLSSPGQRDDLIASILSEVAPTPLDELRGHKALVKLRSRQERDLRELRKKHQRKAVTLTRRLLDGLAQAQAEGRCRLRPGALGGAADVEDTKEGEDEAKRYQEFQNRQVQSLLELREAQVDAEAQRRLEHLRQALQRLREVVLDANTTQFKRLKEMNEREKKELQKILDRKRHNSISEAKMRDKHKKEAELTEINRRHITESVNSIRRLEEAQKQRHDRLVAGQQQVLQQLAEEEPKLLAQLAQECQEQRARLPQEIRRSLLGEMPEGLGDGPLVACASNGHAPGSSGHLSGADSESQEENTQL
PLCgamma1 ctr = PLC-gamma1 enzyme inhibitors, counter-screen for PLC-beta3 inhibitor project, biochemical, fluorescence | shares compounds with PLC-gamma1 inh | inhibition, % at 12.3 µM | purified PLC-gamma1, fluorogenic substrate | 3,300 tested, 3.1% active
PLCbeta3 conf = PLC-beta3 inhibitor confirmation, biochemical, fluorescence, purified enzyme; shares compounds with PLC-gamma1 inh; fluorogenic substrate fluorescence; inhibition, % at 12.3 µM; 3,300 tested, 1% active; AID 743261, 2014; in the data active means inhibition above about 11%
Hits are given with their value; - = inactive; . = not tested or not shown. Most compounds without a hit are left out; they make up all but 2% or so of the library. Unless noted, no stated cut-off is given here; in the data, active means inhibition above about 9.5%; inactive means the rest.

SMILES	VIM-2 inh	PvdQ inh	IMP-1 inhibitor	PLC-gamma1 inh	PLC-beta3 inh	PLCgamma1 ctr	PLCbeta3 conf
O=C(Nc1ccnn1C1CCN(CCCC2CCCC2)CC1)c1ccccc1Cl	-	-	-	10.9	-	-	-
Cc1nn(C)cc1CN(C)C(=O)CCc1nnc(CCC2CCCCC2)o1	-	-	-	11	-	-	-
O=C(CCC(=O)OCc1ccc([N+](=O)[O-])cc1)Nc1ccc(F)cc1	-	-	-	10.2	-	-	-
CC(C)(C)OC(=O)C[C@H]1C/C=C\C[C@H](CC(=O)N[C@H](CO)Cc2ccccc2)C(=O)N[C@@H](Cc2ccccc2)COC1=O	.	-	.	14	13	-	-
Cc1ccc(/C=C/c2nnc(-c3ccccc3)o2)cc1	-	-	-	-	-	.	.
O=S(=O)(c1ccc(Cl)cc1)c1cnc2ccccc2n1	-	-	-	9.6	-	11.6	-
CCCCCCn1c(=O)n2n(c1=O)C[C@]1(OC(=O)NC3CCCC3)CN(S(=O)(=O)c3ccc(C)cc3)C[C@]1(O)C2	.	.	.	11	-	-	-
Cc1cc(C)cc(N(CC(=O)NCc2ccco2)C(=O)CCC(=O)Nc2ccccn2)c1	-	-	-	10.9	-	-	-
CCC(CC)NC(=O)c1ccc(NS(=O)(=O)c2ccc3[nH]c(=O)[nH]c3c2)cc1	-	-	-	-	-	.	.
C=CCNC(=S)NNC(=O)CCC(O)CCCCC (stereo unspecified)	-	-	-	-	12	-	-
COC(=O)c1c(N)sc2c1CC(C)(C)OC2	-	-	-	10.6	-	-	-
CC(C)(C)c1ccc(S(=O)(=O)Nc2ccc(C(O)(C(F)(F)F)C(F)(F)F)cc2)cc1	.	.	.	13	-	-	-
COC(=O)c1cccc(Cn2ccc3ccc(-c4ccc5ccn(C(=O)c6ccccc6OC)c5c4)cc32)c1	.	.	.	-	-	.	.
COc1ccccc1N1CCN(C(=O)c2cc3c(C)nn(-c4ccccc4)c3s2)CC1	.	.	.	-	-	.	.
COc1ccc(Cl)cc1C(=O)NCc1ccco1	-	-	-	13	-	-	-
COc1ccc(C(=S)N2CCN(c3ccccc3C)CC2)cc1	-	-	-	13.3	-	-	-
O=C(OCC(=O)c1c[nH]c2ccccc12)c1ccco1	-	-	-	-	10.8	-	-
OC1OC2COC(c3ccccc3)OC2C(O)C1O (stereo unspecified)	.	.	.	-	11.3	-	-
COC(=O)C1CN(Cc2ccc(F)cc2)CCS(=O)(=O)N1Cc1ccc(OC)cc1 (stereo unspecified)	.	.	.	-	-	.	.
C=CCNC(=S)NNC(=O)C(CCCC)CC(C)O (stereo unspecified)	-	-	-	-	-	.	.
CCOC(=O)c1oc2ccccc2c1COC(=O)CNC(=O)c1ccccc1OC	.	-	.	-	-	.	.
C=CCN1[C@H](Cc2ccccc2)COc2cc(N3CCSCC3)ccc2S1(=O)=O	.	.	.	-	-	.	.
O=C(CCCCCNC(=O)N1CCn2c1nc1ccccc12)NCc1ccccc1	-	-	-	-	-	.	.
CN1CCOc2ccc(S(=O)(=O)NCCc3ccc(Cl)cc3)cc21	-	-	-	13	-	-	-
CCCn1c(N2CCC(Cc3ccccc3)CC2)nc2c1c(=O)[nH]c(=O)n2C	-	-	-	12	-	-	-
SMILES	VIM-2 inh	PvdQ inh	IMP-1 inhibitor	PLC-gamma1 inh	PLC-beta3 inh	PLCgamma1 ctr	PLCbeta3 conf
CCc1ccc(-n2ncc(Cl)c(Oc3ccc(OC)cc3)c2=O)cc1	.	.	.	-	-	.	.
O=C(Nc1ccccc1)C1CCN(C(=O)c2ccccc2)CC1	-	-	-	-	11.6	-	-
O=C(CCc1nc2ccccc2s1)OCc1ccccc1	-	-	-	-	11	-	-
CCC(=O)Nc1ccc(C(=O)NNC(=O)COc2cc(C)ccc2C)cc1	-	-	-	-	12	-	-
CCn1c(O)c(N=NC(=O)c2ccc(CSc3nncn3C)cc2)c2ccccc21	-	-	-	11.2	-	-	-
FC(F)(F)c1ccc(C2[C@H]3CN(Cc4ccc(-c5ccccc5)cc4)[C@H](c4ccccc4)C34CC2(c2ccccc2)C4)cc1 (stereo partly specified)	.	.	.	-	-	.	.
CCc1ccc(/C=C/c2c[nH]c3ccccc23)[n+](CC)c1	-	-	-	-	-	.	.
CCCCNC(=S)NNC(=O)c1csc(C)c1	-	-	-	-	23	-	16
CCOC(=O)[C@]12CCCCC/C=C\1N(CCc1ccc(Cl)cc1)C(=O)[C@H]2CC(=O)NCc1cccs1	.	.	.	-	-	.	.
CCCn1c(SCC(=O)NCC)nc2sc3c(c2c1=O)CCC3	-	-	-	9.6	-	-	-
COC(=O)[C@]12C[C@H](CC(=O)NCCCCc3ccccc3)C(=O)N(Cc3ccco3)C1=C[C@H](C1CCCC1)O[C@@H]2C	.	.	.	-	-	.	.
COc1ccc(CN2CN3Cc4ccc(C)cc4C3CS2(=O)=O)cc1 (stereo unspecified)	.	.	.	-	-	.	.
Cc1ccc(NS(=O)(=O)c2c(F)cc(F)c(Cl)c2F)cc1S(=O)(=O)N1CCOCC1	.	-	.	9.8	-	-	-
Cc1ccc(C=C(C#N)C(=O)c2ccccc2)cc1	.	.	.	-	-	.	.
Cc1c(NC(=S)N/N=C/c2ccc(N(C)C)cc2)c(=O)n(-c2ccccc2)n1C	-	-	-	-	-	.	.
Cc1ccccc1Nc1nc(Nc2ccccc2C)nc(SC2=NCCS2)n1	-	-	-	-	-	.	.
Nc1ccc(C(CC(=O)O)n2cccc2)cc1 (stereo unspecified)	-	-	-	26	14	-	-
Cc1cc2cc3c(cc2n2c(SCC(=O)Nc4nc(-c5ccccc5)cs4)nnc12)OCO3	.	.	.	-	-	.	.
CCC(=O)Nc1c2c(nn1-c1ccc(OC)cc1)CS(=O)C2 (stereo unspecified)	-	-	-	-	-	.	.
O=C(O)c1cccc(NC(=S)NC(NC(=O)c2cccc([N+](=O)[O-])c2)C(Cl)(Cl)Cl)c1 (stereo unspecified)	-	-	-	10.9	-	-	-
OCCN(CCO)CC(O)COc1ccc(Br)cc1 (stereo unspecified)	-	-	-	-	-	.	.
Cc1ccccc1C(=O)N[C@@H](CC(C)C)C(=O)N1CCC[C@H]1C(=O)NCc1ccccc1	.	.	.	-	-	.	.
CCOC(=O)N1CCN(C(=O)C[C@@H]2C[C@@]3(C(=O)OCC)CCC=C3N(Cc3ccc4c(c3)OCO4)C2=O)CC1	.	.	.	9.7	-	-	-
COC(=O)C1CN(C2CC2)CCS(=O)(=O)N1Cc1cn(Cc2ccc(F)cc2)nn1 (stereo unspecified)	.	.	.	-	-	.	.
CCOC(=O)[C@]12CCCC=C1N(Cc1ccc3c(c1)OCO3)C(=O)[C@H](CC(=O)N1CCCC1)C2	.	.	.	-	-	.	.
CCCCCC[C@H](CC)CN(C(=O)Oc1ccccc1)c1ccccc1	.	.	.	-	-	.	.
CN1C=CC(=C[N+](=O)[O-])N(C)C1=O	.	.	.	11.5	-	-	-
CC1CC1C(=O)N1CCC(Oc2cccnc2)CC1 (stereo unspecified)	.	.	.	-	-	.	.
Cc1nc(Nc2c(Cl)cccc2Cl)sc1C(=O)Nc1ccccc1	-	-	-	9.6	-	-	-
